Experimental data from the RNAGym collection of RNA variant scans (doi:10.1126/science.aae0568).
Variants at the floor of the assay were thinned out.

B1: tRNA (parent)
chain: GUUCCGUUGGCGUAAUGGUAACGCGUCUCCCUCCUAAGGAGAAGACUGCGGGUUCGAGUCCCGUACGGAACG

Variants of: B1
Experiment: yeast fitness relative to wild type (ratio to wild type); higher = fitter; tRNA-Arg(CCU), competitive growth, 37 C, YPD
How it was run: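 The tRNA-Arg(CCU) gene variants were made by chemical synthesis with a 3% per-site mutation rate at 69 sites and inserted at the native genomic locus of Saccharomyces cerevisiae. After pooling, the strains were competed in YPD at 37°C for 24 hours in six parallel replicates. Gene amplicons from the start population and each end population were read by 100-nucleotide paired-end sequencing, and Darwinian fitness relative to wild type was taken from genotype frequency changes. Genotypes needed ≥ 100 starting reads, and estimates < 0.5 were set to 0.5.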

Compared with U16G A36U, U16G A37G G51C C62G is lower in yeast fitness: 0.589 for the first, no more than 0.5 for the second.

Going from U16G A37U A45C to U16G A40G, the yeast fitness rises from no more than 0.5 to 0.935.

Compared with U16G A42G G48A, U16G A42U is higher in yeast fitness: no more than 0.5 for the first, 0.994 for the second.

Going from U16G A43U G50C to U16G A45G, the yeast fitness rises from 0.576 to 1.

Compared with U16G A45U, U16G A45U U54C U64A is lower in yeast fitness: 0.969 for the first, no more than 0.5 for the second.

Compared with U16G A65U, U16G C22A A57G is lower in yeast fitness: 0.876 for the first, no more than 0.5 for the second.

Going from U16G C22G A37G A43G G68A to U16G C22G A65U, the yeast fitness rises from no more than 0.5 to 0.722.

First: U16G C22G U32C
Second: U16G C22G U47G
The yeast fitness of the first is higher: 0.767 for the first, 0.557 for the second.

First: U16G C22U C62U
Second: U16G C22U G25A
The yeast fitness of the first is higher: 0.645 for the first, no more than 0.5 for the second.

Compared with U16G C24U U28C A36C A65C, U16G C24U U28C A36C U59C A65C is lower in yeast fitness: 0.58 for the first, no more than 0.5 for the second.

Compared with U16G C27G, U16G C29G G58A is lower in yeast fitness: 0.639 for the first, 0.59 for the second.

First: U16G C29U
Second: U16G C29U C31A A57C G67C
The yeast fitness of the first is higher: 0.806 for the first, no more than 0.5 for the second.

Going from U16G C29U C55G to U16G C30A G51C G56C C62G, the yeast fitness rises from no more than 0.5 to 0.65.

Compared with U16G C30U A65U, U16G C31A C60A G67A is higher in yeast fitness: no more than 0.5 for the first, 0.678 for the second.

U16G C31G C61A C66U and U16G C31G G48C A57U cannot be ordered by yeast fitness: no more than 0.5 for the first, no more than 0.5 for the second.

U16G C33U G44C and U16G C34G A42G C49G U64A cannot be ordered by yeast fitness: no more than 0.5 for the first, no more than 0.5 for the second.

U16G C34U A40G A43G C62A A69C and U16G C46A G56C A70G cannot be ordered by yeast fitness: no more than 0.5 for the first, no more than 0.5 for the second.

Going from U16G C46U A65C to U16G C46U U53C A69C, the yeast fitness falls from 1.13 to 0.711.

Going from U16G C49U G56C to U16G C49U G63A, the yeast fitness rises from no more than 0.5 to 0.994.

First: U16G C60G
Second: U16G C61U
The yeast fitness of the first is lower: 0.658 for the first, 0.75 for the second.

Compared with U16G C61U A69C, U16G C61U C66G is lower in yeast fitness: 0.644 for the first, 0.569 for the second.

Compared with U16G C62U, U16G C62U A70C is lower in yeast fitness: 0.853 for the first, 0.565 for the second.

Compared with U16G G17C A43U G52C, U16G G18C A21U is higher in yeast fitness: no more than 0.5 for the first, 0.59 for the second.

First: U16G G18C U59A A65U
Second: U16G G18C U59A A65U C66A
The yeast fitness of the first is higher: 0.687 for the first, no more than 0.5 for the second.

Compared with U16G G23A A40U, U16G G23C U35C is higher in yeast fitness: no more than 0.5 for the first, 0.655 for the second.

U16G G23C U35C G63A and U16G G25A U28G C34U G63C cannot be ordered by yeast fitness: no more than 0.5 for the first, no more than 0.5 for the second.

First: U16G G25C C46U G50A
Second: U16G G38A U54C A65U
The yeast fitness of the first is higher: 0.581 for the first, no more than 0.5 for the second.

U16G G39A A45C C61A A69U and U16G G39C A42U U54C C55G U64A cannot be ordered by yeast fitness: no more than 0.5 for the first, no more than 0.5 for the second.

First: U16G G44A C62U
Second: U16G G44C
The yeast fitness of the first is lower: 0.652 for the first, 0.912 for the second.

First: U16G G48A
Second: U16G G51A
The yeast fitness of the first is higher: 0.903 for the first, 0.783 for the second.

Compared with U16G G51C A65C, U16G G52A is higher in yeast fitness: 0.635 for the first, 0.668 for the second.

Compared with U16G G56C, U16G G63A is higher in yeast fitness: no more than 0.5 for the first, 0.937 for the second.

Going from U16G G67U to U16G G68A, the yeast fitness rises from 0.774 to 0.967.

Going from U16G U19G C29G G50C C66U to U16G U26A C34U G50A, the yeast fitness rises from no more than 0.5 to 0.552.

Compared with U16G U28A A42U U54A, U16G U32C is higher in yeast fitness: no more than 0.5 for the first, 0.915 for the second.

Compared with U16G U32G C46U C49U, U16G U47A U54A A57U U64A A69U is higher in yeast fitness: no more than 0.5 for the first, 0.678 for the second.

Compared with G17A A20C C24U, G17A A20C G25A is lower in yeast fitness: 0.562 for the first, 0.506 for the second.

Going from G17A A20C G25A C66A G68C to G17A A20C G44C, the yeast fitness rises from no more than 0.5 to 0.617.

G17A A20G A36C A37C U53G A70C and G17A A20G C27G A36C U47A G68A cannot be ordered by yeast fitness: no more than 0.5 for the first, no more than 0.5 for the second.

Going from G17A A20G C30A to G17A A20G C34U C55G, the yeast fitness falls from 0.628 to no more than 0.5.

Compared with G17A A20G G25C C34U C46G G63A A65C, G17A A20G G41A is higher in yeast fitness: 0.561 for the first, 0.593 for the second.

G17A A20G U28A U35A A70C and G17A A20G U53A cannot be ordered by yeast fitness: no more than 0.5 for the first, no more than 0.5 for the second.

Compared with G17A A21C, G17A A21C C29G A70U is lower in yeast fitness: 0.67 for the first, no more than 0.5 for the second.

First: G17A A21G C49U C60A G63A
Second: G17A A21G U26C C62U
The yeast fitness of the first is higher: 0.529 for the first, no more than 0.5 for the second.

First: G17A A21G U26C C66A
Second: G17A A36G C66U
The yeast fitness of the first is lower: no more than 0.5 for the first, 0.65 for the second.

Going from G17A A36U C46U to G17A A37C A69C, the yeast fitness rises from no more than 0.5 to 0.648.

Compared with G17A A37C G52A G56A G63C, G17A A37C G58A is higher in yeast fitness: no more than 0.5 for the first, 0.551 for the second.

Going from G17A A37G to G17A A37U U47A G68C, the yeast fitness rises from 0.606 to 0.645.

Compared with G17A A40C, G17A A40U G52A C60U G63C is lower in yeast fitness: 0.668 for the first, no more than 0.5 for the second.

Going from G17A A42C A70C to G17A A42G G50A, the yeast fitness falls from 0.688 to no more than 0.5.

First: G17A A42G U64A
Second: G17A A42U U59C
The yeast fitness of the first is higher: 0.58 for the first, no more than 0.5 for the second.

Compared with G17A A43G A45G C62G, G17A A45G is higher in yeast fitness: no more than 0.5 for the first, 0.875 for the second.

Going from G17A A45G A65U to G17A A45U G52A, the yeast fitness falls from 0.559 to no more than 0.5.

Compared with G17A A45U G52A A70U, G17A A57U is higher in yeast fitness: 0.535 for the first, 0.644 for the second.

Going from G17A A65U to G17A A69C A70C, the yeast fitness falls from 0.805 to 0.588.

Compared with G17A A70U, G17A C22A A36G A45C C46U is lower in yeast fitness: 0.864 for the first, no more than 0.5 for the second.

Going from G17A C22A A45C G67C to G17A C22A C31A C33A C49A, the yeast fitness rises from no more than 0.5 to 0.573.

First: G17A C22A G25A
Second: G17A C22A U35C A45C C46U
The yeast fitness of the first is lower: 0.501 for the first, 0.537 for the second.

G17A C22G C27A A36G and G17A C22G C27A A45U G56C G63C G67C cannot be ordered by yeast fitness: no more than 0.5 for the first, no more than 0.5 for the second.

First: G17A C22U A37U U47A G68C
Second: G17A C22U A45G C46U A69U
The yeast fitness of the first is lower: no more than 0.5 for the first, 0.603 for the second.

G17A C22U C27A C30G C49A and G17A C22U C27A C30G C66G cannot be ordered by yeast fitness: no more than 0.5 for the first, no more than 0.5 for the second.

G17A C22U U28C A65U and G17A C22U U28C U54G A57C cannot be ordered by yeast fitness: no more than 0.5 for the first, no more than 0.5 for the second.

First: G17A C22U U28C U54G A57C C62U
Second: G17A C22U U32A C34U A37G A40U C62A G63A
The yeast fitness of the first is higher: 0.535 for the first, 0.512 for the second.

G17A C22U U59A and G17A C24A C49U cannot be ordered by yeast fitness: no more than 0.5 for the first, no more than 0.5 for the second.

First: G17A C24G C33G C60U
Second: G17A C24U C29G
The yeast fitness of the first is lower: no more than 0.5 for the first, 0.533 for the second.

G17A C27G C46G A65G and G17A C27G C61U cannot be ordered by yeast fitness: no more than 0.5 for the first, no more than 0.5 for the second.

G17A C29G U47A G51A and G17A C29G U59G C61G C62U cannot be ordered by yeast fitness: no more than 0.5 for the first, no more than 0.5 for the second.

Compared with G17A C29U, G17A C29U U35G A37C G38C A65C is lower in yeast fitness: 0.832 for the first, no more than 0.5 for the second.

G17A C30A A57U G58A and G17A C30A C66U A70G cannot be ordered by yeast fitness: no more than 0.5 for the first, no more than 0.5 for the second.

First: G17A C30G
Second: G17A C30G A45G A65U
The yeast fitness of the first is higher: 0.604 for the first, no more than 0.5 for the second.

G17A C30G A45G C61G and G17A C30G C46U G63C C66U cannot be ordered by yeast fitness: no more than 0.5 for the first, no more than 0.5 for the second.

G17A C30G C61G and G17A C30U A42C cannot be ordered by yeast fitness: no more than 0.5 for the first, no more than 0.5 for the second.

First: G17A C30U A57C A69C
Second: G17A C31A G48C
The yeast fitness of the first is higher: 0.688 for the first, no more than 0.5 for the second.

First: G17A C31A U32A
Second: G17A C31G C49G
The yeast fitness of the first is higher: 0.62 for the first, no more than 0.5 for the second.

G17A C31G G48A and G17A C31G G68A cannot be ordered by yeast fitness: no more than 0.5 for the first, no more than 0.5 for the second.

Compared with G17A C31U, G17A C31U A42C is lower in yeast fitness: 0.74 for the first, 0.582 for the second.

Compared with G17A C31U A70C, G17A C31U G52A is lower in yeast fitness: 0.658 for the first, no more than 0.5 for the second.

First: G17A C31U U54G
Second: G17A C33A A37U A57G
The yeast fitness of the first is higher: 0.639 for the first, no more than 0.5 for the second.

G17A C33G A36G G63A and G17A C33G A40U A45G A65G cannot be ordered by yeast fitness: no more than 0.5 for the first, no more than 0.5 for the second.

G17A C33G A40U G51C and G17A C33G C66U cannot be ordered by yeast fitness: no more than 0.5 for the first, no more than 0.5 for the second.

First: G17A C33U
Second: G17A C33U A43U A57G G67U
The yeast fitness of the first is higher: 0.607 for the first, no more than 0.5 for the second.

G17A C34A A57U and G17A C34A C49U G52U cannot be ordered by yeast fitness: no more than 0.5 for the first, no more than 0.5 for the second.

G17A C34A G52U and G17A C34U C46G A65U cannot be ordered by yeast fitness: no more than 0.5 for the first, no more than 0.5 for the second.

Work on G17A C46G yielded a yeast fitness of 0.712.
